Source: ChEMBL document CHEMBL3044673, “Design, synthesis and insecticidal activity of novel phenylpyrazoles containing a 2,2,2-trichloro-1-alkoxyethyl moiety” (2010)

Assays:
Assay type in all cases: functional
Aphis craccivora [1] = assay: Insecticidal activity against Aphis craccivora (cowpea aphid) infested tender soybean shoots exposed to 200 mg/kg test compound solution assessed as insect mortality measured 24 hr post compound treatment
Summary of the method: (§1)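 Soybean tender shoots carrying 60 aphids were dipped in test solutions. Solutions were made from a 200 mg L^-1 stock in dimethylformamide, diluted with water containing TW-20. Insects were laboratory-reared, tests were held at 25±1 °C, and mortality was scored.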

Plutella xylostella [2] = assay: Insecticidal activity against Plutella xylostella (diamondback moth) grown on compound pre-treated fresh cabbage leaves assessed as insect mortality at 10 mg/kg measured 3 days post compound treatment by leaf-dip method; conditions: Plutella xylostella
Summary of the method: (§2)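 Leaf-dip stomach-toxicity assay on laboratory-reared diamondback moth. Test solutions came from a 200 mg L^-1 stock in dimethylformamide, diluted with water containing TW-20. Control leaves were treated with water and dimethylformamide. Tests were held at 25±1 °C, percentage mortality was scored 3 days after treatment, and each treatment was run three times.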

Plutella xylostella [3] = assay: Insecticidal activity against Plutella xylostella (diamondback moth) grown on compound pre-treated fresh cabbage leaves assessed as insect mortality at 50 mg/kg measured 3 days post compound treatment by leaf-dip method; summary of the method: as §2
Aphis craccivora [4] = assay: Insecticidal activity against Aphis craccivora (cowpea aphid) infested tender soybean shoots exposed to 100 mg/kg test compound solution assessed as insect mortality measured 24 hr post compound treatment; summary of the method: as §1
Aphis craccivora [5] = assay: Insecticidal activity against Aphis craccivora (cowpea aphid) infested tender soybean shoots exposed to 2.5 mg/kg test compound solution assessed as insect mortality measured 24 hr post compound treatment; conditions: Aphis craccivora, 24 h; summary of the method: as §1
Aphis craccivora [6] = assay: Insecticidal activity against Aphis craccivora (cowpea aphid) infested tender soybean shoots exposed to 50 mg/kg test compound solution assessed as insect mortality measured 24 hr post compound treatment; summary of the method: as §1
Culex pipiens pallens [7] = assay: Insecticidal activity against Culex pipiens pallens (mosquito) assessed as insect mortality at 25 ug/kg measured 1 day post compound treatment; conditions: 24 h
Summary of the method: (§3)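 Fourth-instar Culex pipiens pallens larvae, 20 per test, were laboratory-reared and placed in 100 mL of test solution made by adding 1 mL of compound dilution to 99 mL of water. Tests were held at 25±1 °C, percentage mortality was scored 1 day after treatment, and each test was run three times.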

Culex pipiens pallens [8] = assay: Insecticidal activity against Culex pipiens pallens (mosquito) assessed as insect mortality at 100 ug/kg measured 1 day post compound treatment; conditions: Culex pipiens, 24 h; summary of the method: as §3
Mythimna separata = assay: Insecticidal activity against Mythimna separata (Oriental armyworm) grown on compound pre-treated corn leaves assessed as insect mortality at 200 mg/kg measured 3 days post compound treatment by leaf-dip method
Plutella xylostella [9] = assay: Insecticidal activity against Plutella xylostella (diamondback moth) grown on compound pre-treated fresh cabbage leaves assessed as insect mortality at 5 mg/kg measured 3 days post compound treatment by leaf-dip method; conditions: Plutella xylostella; summary of the method: as §2
Plutella xylostella [10] = assay: Insecticidal activity against Plutella xylostella (diamondback moth) grown on compound pre-treated fresh cabbage leaves assessed as insect mortality at 2.5 mg/kg measured 3 days post compound treatment by leaf-dip method; summary of the method: as §2
Aphis craccivora [11] = assay: Insecticidal activity against Aphis craccivora (cowpea aphid) infested tender soybean shoots exposed to test compound solution assessed as insect mortality measured 24 hr post compound treatment; summary of the method: as §1
Plutella xylostella [12] = assay: Insecticidal activity against Plutella xylostella (diamondback moth) grown on compound pre-treated fresh cabbage leaves assessed as insect mortality at 100 mg/kg measured 3 days post compound treatment by leaf-dip method; summary of the method: as §2
Culex pipiens pallens [13] = assay: Insecticidal activity against Culex pipiens pallens (mosquito) assessed as insect mortality at 50 ug/kg measured 1 day post compound treatment; conditions: 24 h; summary of the method: as §3
Plutella xylostella [14] = assay: Insecticidal activity against Plutella xylostella (diamondback moth) grown on compound pre-treated fresh cabbage leaves assessed as insect mortality at 25 mg/kg measured 3 days post compound treatment by leaf-dip method; conditions: Plutella xylostella; summary of the method: as §2
Aphis craccivora [15] = assay: Insecticidal activity against Aphis craccivora (cowpea aphid) infested tender soybean shoots exposed to 10 mg/kg test compound solution assessed as insect mortality measured 24 hr post compound treatment; conditions: Aphis craccivora, 24 h; summary of the method: as §1
Aphis craccivora [16] = assay: Ratio of LC50 of ethiprole to LC50 of test compound against Aphis craccivora (cowpea aphid) infested tender soybean shoots exposed to test compound solution assessed as insect mortality measured 24 hr post compound treatment
Aphis craccivora [17] = assay: Insecticidal activity against Aphis craccivora (cowpea aphid) infested tender soybean shoots exposed to 25 mg/kg test compound solution assessed as insect mortality measured 24 hr post compound treatment; summary of the method: as §1
Aphis craccivora [18] = assay: Insecticidal activity against Aphis craccivora (cowpea aphid) infested tender soybean shoots exposed to 5 mg/kg test compound solution assessed as insect mortality measured 24 hr post compound treatment; conditions: Aphis craccivora, 24 h; summary of the method: as §1
Plutella xylostella [19] = assay: Insecticidal activity against Plutella xylostella (diamondback moth) grown on compound pre-treated fresh cabbage leaves assessed as insect mortality at 200 mg/kg measured 3 days post compound treatment by leaf-dip method; summary of the method: as §2
Culex pipiens pallens [20] = assay: Insecticidal activity against Culex pipiens pallens (mosquito) assessed as insect mortality at 10 ug/kg measured 1 day post compound treatment; conditions: 24 h; summary of the method: as §3
Culex pipiens pallens [21] = assay: Insecticidal activity against Culex pipiens pallens (mosquito) assessed as insect mortality at 5 ug/kg measured 1 day post compound treatment; conditions: 24 h; summary of the method: as §3

| Structure (SMILES) | mortality at 200 mg/kg (Aphis craccivora [1]) [%] | mortality at 10 mg/kg (Plutella xylostella [2]) [%] | mortality at 50 mg/kg (Plutella xylostella [3]) [%] | mortality at 100 mg/kg (Aphis craccivora [4]) [%] | mortality at 2.5 mg/kg (Aphis craccivora [5]) [%] | mortality at 50 mg/kg (Aphis craccivora [6]) [%] | mortality at 0.025 mg/kg (Culex pipiens pallens [7]) [%] | mortality at 0.1 mg/kg (Culex pipiens pallens [8]) [%] | mortality at 200 mg/kg (Mythimna separata) [%] | mortality at 5 mg/kg (Plutella xylostella [9]) [%] | mortality at 2.5 mg/kg (Plutella xylostella [10]) [%] | LC50 (Aphis craccivora [11]) [mg/kg] | mortality at 100 mg/kg (Plutella xylostella [12]) [%] | mortality at 0.05 mg/kg (Culex pipiens pallens [13]) [%] | mortality at 25 mg/kg (Plutella xylostella [14]) [%] | mortality at 10 mg/kg (Aphis craccivora [15]) [%] | RatioLC50 (Aphis craccivora [16]) | mortality at 25 mg/kg (Aphis craccivora [17]) [%] | mortality at 5 mg/kg (Aphis craccivora [18]) [%] | mortality at 200 mg/kg (Plutella xylostella [19]) [%] | also measured |
| --- | --- | --- | --- | --- | --- | --- | --- | --- | --- | --- | --- | --- | --- | --- | --- | --- | --- | --- | --- | --- | --- |
| CCCOC(Nc1c([S+](C)[O-])c(C#N)nn1-c1c(Cl)cc(C(F)(F)F)cc1Cl)C(Cl)(Cl)Cl (configuration not stated) | 100 | 71 | 100 | 100 | 0 | 100 | 50 | 100 | 40 | 30 | 0 | 2.7616 | 100 | 100 | 100 | 100 | 4.3 | 100 | 91 | 100 |  |
| CCSc1c(C#N)nn(-c2c(Cl)cc(C(F)(F)F)cc2Cl)c1NC(OCCF)C(Cl)(Cl)Cl (configuration not stated) | 100 | 29 | 100 | 100 |  | 100 | 100 | 100 | 20 | 0 |  |  | 100 | 100 | 100 | 11 |  | 29 | 0 | 100 | mortality at 0.01 mg/kg (Culex pipiens pallens [20]): 100%; mortality at 0.005 mg/kg (Culex pipiens pallens [21]): 0% |
| COC(Nc1c([S+](C)[O-])c(C#N)nn1-c1c(Cl)cc(C(F)(F)F)cc1Cl)C(Cl)(Cl)Cl (configuration not stated) | 100 | 91 | 100 | 100 | 0 | 100 |  | 100 |  | 88 | 34 | 2.8848 | 100 | 50 | 100 | 100 | 4.2 | 100 | 88 | 100 |  |
| CCCOC(Nc1c([S+]([O-])CC)c(C#N)nn1-c1c(Cl)cc(C(F)(F)F)cc1Cl)C(Cl)(Cl)Cl (configuration not stated) | 100 | 44 | 100 | 100 | 89 | 100 | 0 | 100 |  | 27 | 0 | 1.4873 | 100 | 100 | 87 | 100 | 7.9 | 100 | 100 | 100 |  |
| CC[S+]([O-])c1c(C#N)nn(-c2c(Cl)cc(C(F)(F)F)cc2Cl)c1N (configuration not stated) [ETHIPROLE] | 100 | 23 | 100 | 100 |  | 100 | 50 | 100 | 0 | 0 |  | 11.7263 | 100 | 100 | 69 | 31 |  | 100 | 0 | 100 |  |
